Reference: ChEMBL document CHEMBL5303300, “EUbOPEN Chemogenomics Library - Multiplex” (2023)
Several values for one entry are separate records, joined by “and”; a condition that tells them apart may be missing. Equal values may be shown once.

How the values were obtained:
HEK-293T = test: Multiplex assay against HEK293T; assay type: toxicity, cell-based; conditions: human, number of replicates 2
In short: (§1)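 Live cells were stained at seeding with Hoechst33342, BioTracker Green Microtubule Cytoskeleton Dye, MitoTracker Red and Annexin V Alexa Fluor 680. Following compound addition, they were imaged on a CQ1 microscope at 37°C and 5% CO2 and gated by CellPathfinder machine learning into Hoechst high-intensity objects or normal cells, with normal cells split into healthy, pyknosed or fragmented nuclei and pyknosed cells into mitotic or apoptotic. Tubulin, mitochondrial-mass and membrane-permeability phenotypes are per cents of healthy-nucleus cells.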

Fibroblast = test: Multiplex assay against human fibroblast; assay type: toxicity, cell-based; conditions: number of replicates 2; in short: as §1
[1] = 12 h, 1 µM, compound concentration 1 uM
[2] = 12 h, 10 µM, compound concentration 10 uM
[3] = 24 h, 1 µM, compound concentration 1 uM
[4] = 24 h, 10 µM, compound concentration 10 uM
[5] = 48 h, 1 µM, compound concentration 1 uM
[6] = 48 h, 10 µM, compound concentration 10 uM

Q: How did the “Population Apoptotic (%)” value (HEK-293T; [1]) turn out when `Br.Oc1cc2c(cc1O)C(c1ccccc1)CNCC2` (stereo unspecified) was run?
A: Its value is 30% and 41%.

Q: And the “Population Fragmented Nuclei (%)” value (HEK-293T; [1])?
A: Its value is 5% and 3%.

Q: What about the “Population Healthy Nuclei (%)” value (HEK-293T; [1]) of the same compound?
A: Its value is 85%.

Q: What about the “Population Hoechst High Intensity Objects (%)” value (HEK-293T; [1]) of the same compound?
A: Its value is 6% and 4%.

Q: And the “Population Membrane Permeable-Phenotype (%)” value (HEK-293T; [1])?
A: Its value is 4% and 2%.

Q: And the “Population Mitochondria Different-Phenotype (%)” value (HEK-293T; [1])?
A: The value was 9% and 10%.

Q: And the “Population Mitotic Cells (%)” value (HEK-293T; [1])?
A: The value was 69% and 58%.

Q: What about the “Population Normal (%)” value (HEK-293T; [1]) of the same compound?
A: The value was 93% and 95%.

Q: What about the “Population Pyknosed Nuclei (%)” value (HEK-293T; [1]) of the same compound?
A: The value was 9% and 10%.

Q: And the “Population Tubulin-Different-Phenotype (%)” value (HEK-293T; [1])?
A: Its value is 45% and 42%.

Q: And the “Total Cell Count” value (HEK-293T; [1])?
A: Its value is 950 and 793.

Q: What about the “Population Apoptotic (%)” value (HEK-293T; [2]) of the same compound?
A: The value was 36% and 47%.

Q: What about the “Population Fragmented Nuclei (%)” value (HEK-293T; [2]) of the same compound?
A: Its value is 4% and 3%.

Q: And the “Population Healthy Nuclei (%)” value (HEK-293T; [2])?
A: Its value is 86% and 88%.

Q: What about the “Population Hoechst High Intensity Objects (%)” value (HEK-293T; [2]) of the same compound?
A: The value was 7% and 5%.

Q: And the “Population Membrane Permeable-Phenotype (%)” value (HEK-293T; [2])?
A: The value was 2% and 0%.

Q: What about the “Population Mitochondria Different-Phenotype (%)” value (HEK-293T; [2]) of the same compound?
A: The value was 12% and 21%.

Q: And the “Population Mitotic Cells (%)” value (HEK-293T; [2])?
A: The value was 63% and 52%.

Q: What about the “Population Normal (%)” value (HEK-293T; [2]) of the same compound?
A: The value was 92% and 94%.

Q: And the “Population Pyknosed Nuclei (%)” value (HEK-293T; [2])?
A: Its value is 8%.

Q: And the “Population Tubulin-Different-Phenotype (%)” value (HEK-293T; [2])?
A: Its value is 51% and 55%.

Q: And the “Total Cell Count” value (HEK-293T; [2])?
A: Its value is 631 and 499.

Q: And the “Population Apoptotic (%)” value (HEK-293T; [3])?
A: Its value is 20% and 36%.

Q: And the “Population Fragmented Nuclei (%)” value (HEK-293T; [3])?
A: Its value is 6% and 5%.

Q: What about the “Population Healthy Nuclei (%)” value (HEK-293T; [3]) of the same compound?
A: Its value is 89%.

Q: And the “Population Hoechst High Intensity Objects (%)” value (HEK-293T; [3])?
A: The value was 8% and 9%.

Q: And the “Population Membrane Permeable-Phenotype (%)” value (HEK-293T; [3])?
A: The value was 3% and 2%.

Q: What about the “Population Mitochondria Different-Phenotype (%)” value (HEK-293T; [3]) of the same compound?
A: The value was 3%.

Q: What about the “Population Mitotic Cells (%)” value (HEK-293T; [3]) of the same compound?
A: The value was 80% and 63%.

Q: What about the “Population Normal (%)” value (HEK-293T; [3]) of the same compound?
A: The value was 91% and 90%.

Q: And the “Population Pyknosed Nuclei (%)” value (HEK-293T; [3])?
A: The value was 4% and 5%.

Q: What about the “Population Tubulin-Different-Phenotype (%)” value (HEK-293T; [3]) of the same compound?
A: The value was 27% and 29%.

Q: And the “Total Cell Count” value (HEK-293T; [3])?
A: The value was 1693 and 1195.

Q: And the “Population Apoptotic (%)” value (HEK-293T; [4])?
A: The value was 29% and 50%.

Q: And the “Population Fragmented Nuclei (%)” value (HEK-293T; [4])?
A: Its value is 9% and 7%.

Q: What about the “Population Healthy Nuclei (%)” value (HEK-293T; [4]) of the same compound?
A: The value was 86% and 88%.

Q: And the “Population Hoechst High Intensity Objects (%)” value (HEK-293T; [4])?
A: Its value is 9% and 6%.

Q: What about the “Population Membrane Permeable-Phenotype (%)” value (HEK-293T; [4]) of the same compound?
A: The value was 4% and 2%.

Q: What about the “Population Mitochondria Different-Phenotype (%)” value (HEK-293T; [4]) of the same compound?
A: The value was 3% and 12%.

Q: What about the “Population Mitotic Cells (%)” value (HEK-293T; [4]) of the same compound?
A: Its value is 70% and 50%.

Q: And the “Population Normal (%)” value (HEK-293T; [4])?
A: The value was 90% and 93%.

Q: What about the “Population Pyknosed Nuclei (%)” value (HEK-293T; [4]) of the same compound?
A: Its value is 4%.

Q: And the “Population Tubulin-Different-Phenotype (%)” value (HEK-293T; [4])?
A: The value was 30% and 40%.

Q: What about the “Total Cell Count” value (HEK-293T; [4]) of the same compound?
A: Its value is 1020 and 788.

Q: What about the “Population Apoptotic (%)” value (HEK-293T; [5]) of the same compound?
A: The value was 4% and 10%.

Q: What about the “Population Fragmented Nuclei (%)” value (HEK-293T; [5]) of the same compound?
A: Its value is 20% and 11%.

Q: And the “Population Healthy Nuclei (%)” value (HEK-293T; [5])?
A: Its value is 78% and 85%.

Q: And the “Population Hoechst High Intensity Objects (%)” value (HEK-293T; [5])?
A: The value was 11% and 9%.

Q: And the “Population Membrane Permeable-Phenotype (%)” value (HEK-293T; [5])?
A: Its value is 6% and 5%.

Q: And the “Population Mitochondria Different-Phenotype (%)” value (HEK-293T; [5])?
A: Its value is 0%.

Q: And the “Population Mitotic Cells (%)” value (HEK-293T; [5])?
A: Its value is 95% and 89%.

Q: What about the “Population Normal (%)” value (HEK-293T; [5]) of the same compound?
A: The value was 88% and 90%.

Q: What about the “Population Pyknosed Nuclei (%)” value (HEK-293T; [5]) of the same compound?
A: The value was 1% and 2%.

Q: And the “Population Tubulin-Different-Phenotype (%)” value (HEK-293T; [5])?
A: Its value is 17% and 16%.

Q: What about the “Total Cell Count” value (HEK-293T; [5]) of the same compound?
A: The value was 4091 and 2858.

Q: What about the “Population Fragmented Nuclei (%)” value (HEK-293T; [6]) of the same compound?
A: The value was 23% and 14%.

Q: What about the “Population Healthy Nuclei (%)” value (HEK-293T; [6]) of the same compound?
A: The value was 75% and 82%.

Q: What about the “Population Hoechst High Intensity Objects (%)” value (HEK-293T; [6]) of the same compound?
A: Its value is 9%.

Q: What about the “Population Membrane Permeable-Phenotype (%)” value (HEK-293T; [6]) of the same compound?
A: The value was 8% and 5%.

Q: And the “Population Mitochondria Different-Phenotype (%)” value (HEK-293T; [6])?
A: The value was 0% and 1%.

Q: And the “Population Mitotic Cells (%)” value (HEK-293T; [6])?
A: Its value is 96% and 84%.

Q: What about the “Population Normal (%)” value (HEK-293T; [6]) of the same compound?
A: Its value is 90%.

Q: What about the “Population Pyknosed Nuclei (%)” value (HEK-293T; [6]) of the same compound?
A: The value was 1% and 3%.

Q: And the “Population Tubulin-Different-Phenotype (%)” value (HEK-293T; [6])?
A: Its value is 15% and 21%.

Q: What about the “Total Cell Count” value (HEK-293T; [6]) of the same compound?
A: Its value is 2576 and 1623.

Q: And the “Population Apoptotic (%)” value (Fibroblast; [1])?
A: Its value is 86% and 44%.

Q: And the “Population Fragmented Nuclei (%)” value (Fibroblast; [1])?
A: Its value is 18% and 16%.

Q: And the “Population Healthy Nuclei (%)” value (Fibroblast; [1])?
A: Its value is 73%.

Q: What about the “Population Hoechst High Intensity Objects (%)” value (Fibroblast; [1]) of the same compound?
A: Its value is 0%.

Q: What about the “Population Membrane Permeable-Phenotype (%)” value (Fibroblast; [1]) of the same compound?
A: Its value is 5% and 4%.

Q: What about the “Population Mitochondria Different-Phenotype (%)” value (Fibroblast; [1]) of the same compound?
A: Its value is 0% and 1%.

Q: What about the “Population Normal (%)” value (Fibroblast; [1]) of the same compound?
A: The value was 100% and 99%.

Q: And the “Population Pyknosed Nuclei (%)” value (Fibroblast; [1])?
A: The value was 8% and 10%.

Q: What about the “Population Tubulin-Different-Phenotype (%)” value (Fibroblast; [1]) of the same compound?
A: Its value is 7% and 6%.

Q: What about the “Total Cell Count” value (Fibroblast; [1]) of the same compound?
A: The value was 185 and 180.

Q: What about the “Population Apoptotic (%)” value (Fibroblast; [2]) of the same compound?
A: Its value is 76% and 66%.

Q: What about the “Population Fragmented Nuclei (%)” value (Fibroblast; [2]) of the same compound?
A: The value was 13% and 12%.

Q: What about the “Population Healthy Nuclei (%)” value (Fibroblast; [2]) of the same compound?
A: The value was 76% and 79%.

Q: What about the “Population Hoechst High Intensity Objects (%)” value (Fibroblast; [2]) of the same compound?
A: Its value is 0%.

Q: And the “Population Membrane Permeable-Phenotype (%)” value (Fibroblast; [2])?
A: The value was 2%.

Q: And the “Population Mitochondria Different-Phenotype (%)” value (Fibroblast; [2])?
A: The value was 0% and 4%.

Q: And the “Population Mitotic Cells (%)” value (Fibroblast; [2])?
A: The value was 23% and 33%.

Q: What about the “Population Normal (%)” value (Fibroblast; [2]) of the same compound?
A: The value was 100%.

Q: What about the “Population Pyknosed Nuclei (%)” value (Fibroblast; [2]) of the same compound?
A: Its value is 9% and 8%.

Q: And the “Population Tubulin-Different-Phenotype (%)” value (Fibroblast; [2])?
A: Its value is 15% and 11%.

Q: What about the “Total Cell Count” value (Fibroblast; [2]) of the same compound?
A: The value was 132 and 172.

Q: What about the “Population Apoptotic (%)” value (Fibroblast; [3]) of the same compound?
A: The value was 31% and 66%.

Q: And the “Population Fragmented Nuclei (%)” value (Fibroblast; [3])?
A: The value was 18% and 16%.

Q: What about the “Population Healthy Nuclei (%)” value (Fibroblast; [3]) of the same compound?
A: Its value is 69% and 76%.

Q: What about the “Population Hoechst High Intensity Objects (%)” value (Fibroblast; [3]) of the same compound?
A: The value was 0%.

Q: And the “Population Membrane Permeable-Phenotype (%)” value (Fibroblast; [3])?
A: The value was 6% and 4%.
